Test results from ChEMBL document CHEMBL5335771, “Thioxanthenone-based derivatives as multitarget therapeutic leads for Alzheimer's disease” (Eur J Med Chem, 2023).
Calls of active or inactive are those of the source. No cut-off for these calls is given here.

How the values were obtained:
[1] = molecular target: Microtubule-associated protein tau (Homo sapiens, UniProt P10636); test: Inhibition of tau (unknown origin) aggregation expressed in Escherichia coli BL21 (DE3)
Outline: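 E. coli BL21(DE3) carrying pTARA (T7 RNA polymerase under PBAD) and pRKT42 (four-repeat tau) grown at 37 °C in M9 with 0.5% glucose, antibiotics and 250 μM ThS to OD600 0.6. […] ThS fluorescence ex 430/em 485 nm, normalized to tau-expressing cells (100%) and non-expressing cells (0%); OD600 checked for growth.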

[2] = molecular target: Acetylcholinesterase (Homo sapiens, UniProt P22303); test: Inhibition of human recombinant AChE using acetylthiocholine iodide as substrate preincubated for 20 mins followed by substrate addition by DTNB reagent based Ellman's method
[3] = molecular target: Cholinesterase (Homo sapiens, UniProt P06276); test: Inhibition of human recombinant BChE using acetylthiocholine iodide as substrate at 10 uM preincubated for 20 mins followed by substrate addition by DTNB reagent based Ellman's method relative to control
Outline: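 Human BChE activity was read by the Ellman spectrophotometric method. Results are % inhibition at a single 10 μM inhibitor concentration. Values are means of three independent experiments.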

[4] = Cytotoxicity against mouse brain Primary embryonic cortical cell assessed as cell death at 2.5 uM incubated for 1 hr by propidium iodide dye based spectrofluorometric analysis relative to control; type: toxicity
Outline: (§1)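 Primary cortical cultures from E16.5 mouse embryo brains, trypsinized, plated on poly-D-lysine, grown in Neurobasal with glutamine, glucose, 5% horse serum and B27; compounds added at 4 DIV. Propidium iodide 30 μM; baseline F1 read 1 h after PI; ex 530/em 645 nm. Fmax after digitonin permeabilization. % death = 100×(Fn−F1)/(Fmax−F1); mean of three independent experiments.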

[5] = Cytotoxicity against mouse brain Primary embryonic cortical cell assessed as cell death at 2.5 uM incubated for 2 hrs by propidium iodide dye based spectrofluorometric analysis relative to control; type: toxicity; outline: as §1
[6] = Cytotoxicity against mouse brain Primary embryonic cortical cell assessed as cell death at 2.5 uM incubated for 3 hrs by propidium iodide dye based spectrofluorometric analysis relative to control; type: toxicity; outline: as §1
[7] = Cytotoxicity against mouse brain Primary embryonic cortical cell assessed as cell death at 2.5 uM incubated for 4 hrs by propidium iodide dye based spectrofluorometric analysis relative to control; type: toxicity; outline: as §1
[8] = Cytotoxicity against mouse brain Primary embryonic cortical cell assessed as cell death at 2.5 uM incubated for 6 hrs by propidium iodide dye based spectrofluorometric analysis relative to control; type: toxicity; outline: as §1
[9] = Cytotoxicity against mouse brain Primary embryonic cortical cell assessed as cell death at 2.5 uM incubated for 24 hrs by propidium iodide dye based spectrofluorometric analysis relative to control; type: toxicity; outline: as §1
[10] = Cytotoxicity against mouse brain Primary embryonic cortical cell assessed as cell death at 2.5 uM incubated for 48 hrs by propidium iodide dye based spectrofluorometric analysis relative to control; type: toxicity; outline: as §1
[11] = Cytotoxicity against mouse brain Primary embryonic cortical cell assessed as cell death at 2.5 uM incubated for 72 hrs by propidium iodide dye based spectrofluorometric analysis relative to control; type: toxicity; outline: as §1
[12] = Cytotoxicity against mouse brain Primary embryonic cortical cell assessed as cell death at 5 uM incubated for 1 hr by propidium iodide dye based spectrofluorometric analysis relative to control; type: toxicity; outline: as §1
[13] = Cytotoxicity against mouse brain Primary embryonic cortical cell assessed as cell death at 5 uM incubated for 2 hrs by propidium iodide dye based spectrofluorometric analysis relative to control; type: toxicity; outline: as §1
[14] = Cytotoxicity against mouse brain Primary embryonic cortical cell assessed as cell death at 5 uM incubated for 4 hrs by propidium iodide dye based spectrofluorometric analysis relative to control; type: toxicity; outline: as §1
[15] = Cytotoxicity against mouse brain Primary embryonic cortical cell assessed as cell death at 5 uM incubated for 6 hrs by propidium iodide dye based spectrofluorometric analysis relative to control; type: toxicity; outline: as §1
[16] = Cytotoxicity against mouse brain Primary embryonic cortical cell assessed as cell death at 5 uM incubated for 24 hrs by propidium iodide dye based spectrofluorometric analysis relative to control; type: toxicity; outline: as §1
[17] = Cytotoxicity against mouse brain Primary embryonic cortical cell assessed as cell death at 5 uM incubated for 72 hrs by propidium iodide dye based spectrofluorometric analysis relative to control; type: toxicity; outline: as §1
[18] = Cytotoxicity against mouse brain Primary embryonic cortical cell assessed as cell death at 10 uM incubated for 1 hr by propidium iodide dye based spectrofluorometric analysis relative to control; type: toxicity; outline: as §1
[19] = Cytotoxicity against mouse brain Primary embryonic cortical cell assessed as cell death at 10 uM incubated for 3 hrs by propidium iodide dye based spectrofluorometric analysis relative to control; type: toxicity; outline: as §1
[20] = Cytotoxicity against mouse brain Primary embryonic cortical cell assessed as cell death at 10 uM incubated for 6 hrs by propidium iodide dye based spectrofluorometric analysis relative to control; type: toxicity; outline: as §1
[21] = Cytotoxicity against mouse brain Primary embryonic cortical cell assessed as cell death at 10 uM incubated for 24 hrs by propidium iodide dye based spectrofluorometric analysis relative to control; type: toxicity; outline: as §1
[22] = Cytotoxicity against mouse brain Primary embryonic cortical cell assessed as cell death at 10 uM incubated for 48 hrs by propidium iodide dye based spectrofluorometric analysis relative to control; type: toxicity; outline: as §1
[23] = Cytotoxicity against mouse brain Primary embryonic cortical cell assessed as cell death at 10 uM incubated for 72 hrs by propidium iodide dye based spectrofluorometric analysis relative to control; type: toxicity; outline: as §1
[24] = Cytotoxicity against mouse brain Primary embryonic cortical cell assessed as cell death at 30 uM incubated for 1 hr by propidium iodide dye based spectrofluorometric analysis relative to control; type: toxicity; outline: as §1
[25] = Cytotoxicity against mouse brain Primary embryonic cortical cell assessed as cell death at 30 uM incubated for 2 hrs by propidium iodide dye based spectrofluorometric analysis relative to control; type: toxicity; outline: as §1
[26] = Cytotoxicity against mouse brain Primary embryonic cortical cell assessed as cell death at 30 uM incubated for 3 hrs by propidium iodide dye based spectrofluorometric analysis relative to control; type: toxicity; outline: as §1
[27] = Cytotoxicity against mouse brain Primary embryonic cortical cell assessed as cell death at 30 uM incubated for 4 hrs by propidium iodide dye based spectrofluorometric analysis relative to control; type: toxicity; outline: as §1
[28] = Cytotoxicity against mouse brain Primary embryonic cortical cell assessed as cell death at 30 uM incubated for 5 hrs by propidium iodide dye based spectrofluorometric analysis relative to control; type: toxicity; outline: as §1
[29] = Cytotoxicity against mouse brain Primary embryonic cortical cell assessed as cell death at 30 uM incubated for 48 hrs by propidium iodide dye based spectrofluorometric analysis relative to control; type: toxicity; outline: as §1
[30] = Cytotoxicity against mouse brain Primary embryonic cortical cell assessed as cell death at 30 uM incubated for 72 hrs by propidium iodide dye based spectrofluorometric analysis relative to control; type: toxicity; outline: as §1
[31] = system: SH-SY5Y; test: Neuroprotective activity against okadaic acid-induced cytotoxicity in human SH-SY5Y cells assessed as increase in cell viability at 0.1 to 10 uM incubated for 24 hrs by MTT assay; type: functional, cell-based; details: dose 0.1-10 µM
Outline: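 SH-SY5Y cells grown in DMEM with 10% FBS and plated at 4.5×10^4 cells/well. Incubated 24 h at 37 °C, 5% CO2 with compound (0.1–50 μM) plus okadaic acid 100 nM. Viability by MTT, expressed as % of untreated cells; estradiol and PD38 as positive controls. Mean ± SD of three independent experiments; ANOVA with Dunnett's test.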

[32] = Cytotoxicity against rat Primary cerebellar granule neuron assessed as cell viability at 10 uM relative to control; type: toxicity, cell-based, Cerebellar granule neurone; details: primary cerebellar granule neurons, read-out: Activity

Cholinesterase, sequence (P06276 whole entry): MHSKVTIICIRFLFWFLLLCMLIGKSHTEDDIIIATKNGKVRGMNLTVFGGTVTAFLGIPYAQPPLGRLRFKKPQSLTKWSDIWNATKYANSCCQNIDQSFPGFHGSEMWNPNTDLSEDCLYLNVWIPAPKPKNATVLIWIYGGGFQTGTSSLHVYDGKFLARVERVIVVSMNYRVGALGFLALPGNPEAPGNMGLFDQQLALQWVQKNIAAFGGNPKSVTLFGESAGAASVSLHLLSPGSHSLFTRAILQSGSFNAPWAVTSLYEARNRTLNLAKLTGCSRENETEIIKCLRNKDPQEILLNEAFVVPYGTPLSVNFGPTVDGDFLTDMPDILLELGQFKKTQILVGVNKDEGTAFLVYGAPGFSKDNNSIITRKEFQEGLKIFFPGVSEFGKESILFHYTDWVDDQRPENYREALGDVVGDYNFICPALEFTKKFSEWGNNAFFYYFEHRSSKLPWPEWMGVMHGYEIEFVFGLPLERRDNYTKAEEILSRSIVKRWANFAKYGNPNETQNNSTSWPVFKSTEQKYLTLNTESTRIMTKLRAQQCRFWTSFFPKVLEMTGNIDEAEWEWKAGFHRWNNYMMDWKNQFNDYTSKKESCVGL
Microtubule-associated protein tau, sequence (P10636 whole entry): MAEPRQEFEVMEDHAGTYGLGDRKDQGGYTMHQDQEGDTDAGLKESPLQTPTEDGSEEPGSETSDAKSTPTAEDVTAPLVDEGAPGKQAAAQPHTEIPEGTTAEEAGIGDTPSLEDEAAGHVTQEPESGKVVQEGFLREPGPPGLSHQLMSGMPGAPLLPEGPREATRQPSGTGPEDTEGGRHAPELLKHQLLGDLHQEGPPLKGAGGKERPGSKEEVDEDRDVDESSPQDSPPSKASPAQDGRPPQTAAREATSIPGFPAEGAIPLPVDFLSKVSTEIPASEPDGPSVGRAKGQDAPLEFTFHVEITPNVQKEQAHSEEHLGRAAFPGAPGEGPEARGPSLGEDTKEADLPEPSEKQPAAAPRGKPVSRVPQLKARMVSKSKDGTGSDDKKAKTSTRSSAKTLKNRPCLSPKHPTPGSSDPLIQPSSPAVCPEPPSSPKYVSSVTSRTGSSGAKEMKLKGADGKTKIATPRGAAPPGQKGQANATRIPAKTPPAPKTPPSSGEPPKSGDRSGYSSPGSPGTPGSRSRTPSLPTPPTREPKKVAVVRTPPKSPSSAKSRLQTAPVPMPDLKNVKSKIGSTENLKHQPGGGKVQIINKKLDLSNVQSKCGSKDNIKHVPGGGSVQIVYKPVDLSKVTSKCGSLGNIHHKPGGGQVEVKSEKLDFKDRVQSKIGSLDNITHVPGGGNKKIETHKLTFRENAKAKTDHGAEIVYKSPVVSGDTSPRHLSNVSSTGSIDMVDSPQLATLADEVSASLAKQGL
Acetylcholinesterase, sequence (P22303 whole entry): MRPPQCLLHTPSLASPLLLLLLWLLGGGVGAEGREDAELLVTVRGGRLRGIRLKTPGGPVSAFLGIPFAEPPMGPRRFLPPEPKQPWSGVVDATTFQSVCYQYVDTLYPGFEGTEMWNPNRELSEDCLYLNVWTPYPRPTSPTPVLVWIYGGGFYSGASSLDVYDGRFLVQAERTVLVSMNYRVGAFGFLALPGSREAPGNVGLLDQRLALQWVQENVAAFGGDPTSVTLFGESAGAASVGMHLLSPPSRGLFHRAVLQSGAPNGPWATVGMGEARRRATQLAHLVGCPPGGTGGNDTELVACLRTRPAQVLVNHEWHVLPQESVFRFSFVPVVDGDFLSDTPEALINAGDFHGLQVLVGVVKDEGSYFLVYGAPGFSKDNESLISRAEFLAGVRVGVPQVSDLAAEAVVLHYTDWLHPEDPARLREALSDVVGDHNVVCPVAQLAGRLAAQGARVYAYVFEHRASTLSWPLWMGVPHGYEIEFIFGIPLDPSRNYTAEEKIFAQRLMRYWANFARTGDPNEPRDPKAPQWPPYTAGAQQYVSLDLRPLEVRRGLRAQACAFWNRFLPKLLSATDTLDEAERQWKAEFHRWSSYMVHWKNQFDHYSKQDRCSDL

In the case of `COc1ccc2sc3c(C)ccc(NCCC4CCN(C)CC4)c3c(=O)c2c1`, the IC50 [1] is reported as 1.8 µM, the IC50 [2] is reported as 16.1 µM and the inhibition [3] is reported as 16%. The Activity [4] was 2.9%, the Activity [5] was 3.8% and the Activity [6] was 8.5%. For the same compound, the Activity [7] was 17.4%, the Activity [8] was 29.9% and the Activity [9] was 76.2%. For the same compound, the Activity [10] was 81.5%, the Activity [11] was 77.8% and the Activity [12] was 1.6%. The Activity [13] was 7.6%, the Activity [14] was 25.8% and the Activity [15] was 41.4%. The Activity [16] was 91.3%, the Activity [17] was 85.7% and the Activity [18] was 16.7%. For the same compound, the Activity [19] was 48.9%, the Activity [20] was 55.7% and the Activity [21] was 88.5%. The Activity [22] was 84.1%, the Activity [23] was 92.4% and the Activity [24] was 28.5%. The Activity [25] was 46.5%, the Activity [26] was 54.7% and the Activity [27] was 56.1%. The Activity [28] was 60.4%, the Activity [29] was 88.1% and the Activity [30] was 89.4%. The Activity [31] was “Active” and the viability at 10 µM [32] was 30%.
